Compound activity as filed in PubChem BioAssay.
In the library only some 2.1% were active in any assay of this set; here they are far more common.
ARNT-TACC3 inh: ARNT/TACC3 interaction disruption; 390,000 tested, 0.66% active; AlphaScreen His-ARNT PAS-B/GST-TACC3 binding, luminescence; TACC3 fragment carries E629A point mutation; inhibition, % at 9.99 µM;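 active means mean inhibition of replicates at least 50% and at least half of replicates each reaching 50%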;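 further: 0% = complete ARNT plus TACC3 wells and 100% = ARNT alone without TACC3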
AF4-AF9 inh: blocks AF4 peptide binding to human AF9. P42568. 350,000 tested, 0.47% active. inhibition, % at 10 µM. AlphaScreen, biotin-AF4 peptide binding to FLAG-AF9;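 active means every replicate reaching a set inhibition limit, whatever the replicate mean, cut at about 25% in these data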;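 further: 0% = plate neutral control median and 100% = total signal loss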
FN deposition inh: fibronectin deposition inhibition; AH1F fibroblasts, Alexa488-fibronectin deposition fluorescence, overnight; inhibition, % at 12.6 µM; 350,000 tested, 0.086% active; AID 743247;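 active means mean inhibition across replicates of 30% or more, regardless of how many single replicates reach that level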;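 further: positive control wells lacked labelled fibronectin entirely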
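Measured by – fluorescence 485/525 nm · System – AH1F fibroblast monolayer, labelled fibronectin deposition · Amount – 10000 cells per well · Buffer or medium – serum-reduced DMEM (2% serum) · Doses – single dose, pinned · Also added – fluorescent fibronectin at 24 nM final · Schedule – 1 h cell attachment, overnight exposure to compound and label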
FGF22 binding: shifts melting point of recombinant human FGF22. Q9HCT0. recombinant FGF22 thermal shift, SYPRO orange fluorescence; percent of sucrose octasulfate shift, DMSO zero. activity (Tm shift, normalised), % at 9.99 µM. 340,000 tested, 1.5% active. AID 651658;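 active means mean Tm shift, scaled 0 neutral to 100 positive control, at about 1.3% or above, every replicate too, limit read from the data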
Target sequence (Q9HCT0 whole entry, looked up): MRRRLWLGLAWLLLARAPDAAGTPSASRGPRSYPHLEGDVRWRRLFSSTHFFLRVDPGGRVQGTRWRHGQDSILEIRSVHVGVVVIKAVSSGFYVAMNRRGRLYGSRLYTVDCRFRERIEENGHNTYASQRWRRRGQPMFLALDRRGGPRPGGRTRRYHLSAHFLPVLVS
ERp5 block: inhibitors of human ERp5. Q15084. ERp5 insulin aggregation, absorbance 650 nm, 90 min. inhibition, % at 9.99 µM. 350,000 tested, 0.05% active;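 active means mean replicate inhibition above about 25%, with every replicate also reaching it, limit read from the data, passing the limit was not always enough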
PDI turbidity: PDI (human) enzyme inhibition; inhibition, % at 10 µM; 350,000 tested, 0.052% active; PDI insulin aggregation turbidity, A650, 90 min; AID 588391;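 active means mean inhibition across replicates of 30% or more, whatever share of single replicates reach that level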
Target sequence (P07237 whole entry, looked up): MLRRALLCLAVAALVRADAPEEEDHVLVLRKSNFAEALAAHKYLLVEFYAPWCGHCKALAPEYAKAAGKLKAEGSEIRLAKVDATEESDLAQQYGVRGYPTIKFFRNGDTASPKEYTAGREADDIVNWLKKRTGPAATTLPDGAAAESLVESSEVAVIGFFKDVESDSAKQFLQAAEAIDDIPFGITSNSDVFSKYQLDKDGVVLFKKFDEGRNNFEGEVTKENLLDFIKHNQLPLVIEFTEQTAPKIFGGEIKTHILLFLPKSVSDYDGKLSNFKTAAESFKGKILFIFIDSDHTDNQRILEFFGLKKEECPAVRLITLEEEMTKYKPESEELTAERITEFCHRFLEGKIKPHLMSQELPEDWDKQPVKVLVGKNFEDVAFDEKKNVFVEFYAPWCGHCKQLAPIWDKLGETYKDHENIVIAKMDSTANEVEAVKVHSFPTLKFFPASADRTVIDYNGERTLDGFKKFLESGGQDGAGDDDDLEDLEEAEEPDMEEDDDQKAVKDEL
* hit, by the source's call; x = not tested or not shown.

SMILES | ARNT-TACC3 inh | AF4-AF9 inh | FN deposition inh | FGF22 binding | ERp5 block | PDI turbidity
CO[C@@H](CN(C)Cc1cc(F)ccc1F)[C@@H](C)CN(C(=O)Nc1ccc(F)cc1)[C@H](C)CO | 5.7 | 0.7 | -10.7 | 0.0 | -2.5 | x
O=C(Cc1c(O)c2ccccc2oc1=O)c1ccc(F)cc1 | x | 47.4* | -11.0 | 0.1 | 11.5 | -2.7
Cc1cc(NC(=O)c2ccccc2F)nc2c1c(=O)oc1ccccc12 | -5.4 | -0.1 | -1.6 | 43.9* | -5.0 | 4.6
O=S(=O)(Nc1nc2ccccc2nc1OCC(F)(F)F)c1cccs1 | -4.0 | x | 2.9 | 45.1* | 11.2 | -2.1
Cn1cc(-c2ccc(Cl)cc2)cc(C#N)c1=O | -2.3 | -0.4 | -4.7 | 43.0* | 5.1 | -6.7
CCN(CC)C(=O)c1sc2nc(-c3ccccn3)[nH]c(=O)c2c1C | 60.8* | 2.8 | 1.3 | 0.1 | -2.0 | 14.4
Cc1ccc(C)c(C(=O)Cn2ncc(Cl)c(Cl)c2=O)c1 | -3.8 | x | x | x | x | -0.7
C[C@@H]1CCCCO[C@@H](CN(C)Cc2ccc(Cl)c(Cl)c2)[C@@H](C)CN([C@H](C)CO)C(=O)c2cc(N(C)C)ccc2O1 | 15.8 | 47.5* | x | -0.3 | -6.3 | x
CO[C@H]1CN(C)C(=O)c2cc(NC(=O)CC(F)(F)F)ccc2OC[C@H](C)N(CC2CC2)C[C@@H]1C | x | -1.5 | -3.3 | -0.3 | -2.9 | x
C/C(=N\NC(=O)c1cc(-c2cccs2)nc2ccccc12)c1ccccn1 | 72.5* | 0.8 | 11.2 | 0.4 | 2.0 | -2.8
O=C(C[C@@H]1CC[C@H]2[C@@H](COC[C@H](O)CN2Cc2ccc(F)cc2)O1)NCc1ccccc1Cl | -2.8 | 3.2 | -0.1 | -0.6 | -1.3 | x
O=C(CC1C(=O)N(c2ccc(Cl)cc2)C(=S)N1CCc1ccncc1)Nc1ccc(F)cc1 (centres undefined) | -2.2 | -37.4 | x | 2.3* | -0.7 | -0.5
Cc1cnc(C(=O)OCC(=O)c2cc(C)n(C)c2C)cn1 | -3.8 | -1.0 | -1.1 | 43.0* | 0.5 | 6.2
Cc1cc(NC(=O)CSc2nnc(-c3ccco3)o2)no1 | 59.0* | x | x | x | -7.4 | 1.5
Cc1ccc(S(=O)(=O)Nc2cccc3c2O[C@H](CN(C)Cc2ccc4c(c2)OCO4)[C@H](C)CN([C@H](C)CO)C3=O)cc1 | -10.7 | 11.9 | x | 0.1 | -2.9 | x
CCOC(=O)c1cnc(Cc2ccccc2)[nH]c1=O | -13.9 | 1.1 | -2.0 | 0.2 | -1.7 | -7.0
COc1ccc(NC(=O)N2C[C@@H](O)COC[C@@H]3O[C@H](CC(=O)NC4Cc5ccccc5C4)CC[C@H]32)cc1 | 2.8 | -2.0 | 0.1 | 0.0 | -2.1 | x
C[C@@H]1CCCCO[C@@H](CN(C)C(=O)CCCN(C)C)[C@H](C)CN([C@@H](C)CO)C(=O)c2cc(NS(=O)(=O)c3cccs3)ccc2O1 | 4.2 | -0.8 | x | 1.3* | -2.0 | x
CCCCN1C(=O)C(CC(=O)NCc2ccco2)CC(C(=O)N(CC)CC)=C1C (centres undefined) | x | -1.7 | -6.9 | 43.4* | 1.7 | -2.4
COc1ccccc1NC(=O)CCCNC(=O)Cn1cnc2sc(C)c(C)c2c1=O | -1.4 | 0.5 | -0.5 | 0.0 | 1.8 | -3.2
C[C@@H]1CCCCO[C@@H](CN(C)S(C)(=O)=O)[C@H](C)CN([C@H](C)CO)C(=O)c2cc(NC(=O)Cc3ccccc3)ccc2O1 | 1.7 | -1.6 | x | -0.1 | -7.0 | x
CO[C@@H]1CN(C)C(=O)c2ccc(NS(=O)(=O)c3ccc(Cl)cc3)cc2OC[C@@H](C)N(C(=O)NC(C)C)C[C@@H]1C | -4.7 | -0.4 | 6.3 | -0.5 | -4.9 | x
CO[C@H]1CN(C)C(=O)c2ccc(NC(=O)NC(C)C)cc2OC[C@@H](C)N(CCC(F)(F)F)C[C@H]1C | -7.8 | 0.0 | -16.9 | 0.0 | 8.1 | x
COc1ccc(S(=O)(=O)N(C)C[C@@H]2Oc3c(NS(=O)(=O)c4ccc(F)cc4)cccc3C(=O)N([C@H](C)CO)C[C@@H]2C)cc1 | x | x | x | -0.2 | x | x
CNC[C@H]1Oc2ccc(N(C)C)cc2CC(=O)N(C)C[C@@H]1C | x | x | 4.7 | x | x | x
SMILES | ARNT-TACC3 inh | AF4-AF9 inh | FN deposition inh | FGF22 binding | ERp5 block | PDI turbidity
Cc1cc(OCc2nc(N)nc(N)c2-c2ccc(Cl)c(Cl)c2)ccc1[N+](=O)[O-] | x | 2.6 | 34.0* | 0.7 | -10.3 | -8.4
Cc1ccc(C(=O)OCn2ncc(Cl)c(Cl)c2=O)cc1 | -5.8 | x | 16.9* | x | x | -11.7
CCOC(=O)CCc1c(C)n[nH]c1C | x | -2.5 | -2.9 | 43.0* | 2.5 | -5.7
C/C(=N\NC(=O)CN(c1ccc(Oc2ccccc2)cc1)S(C)(=O)=O)C(C)(C)C | x | -8.7 | -6.9 | 43.5* | -0.3 | 19.6
Cc1noc(C)c1NC(=O)N[C@H]1C=C[C@@H](CC(=O)Nc2ccc(-c3ccccc3)cc2)O[C@@H]1CO | -33.5 | -0.7 | -7.4 | 0.4 | 4.4 | x
CN1CCN(C(=O)C[C@@H]2CC[C@@H]3[C@@H](COc4ccc(NC(=O)C5CCCCC5)cc4C(=O)N3C)O2)CC1 | -15.6 | -13.2 | -4.8 | -0.1 | -0.9 | x
COc1cc(C(=O)NCc2ccncc2)cc(OC)c1OC | -20.5 | -6.1 | x | 42.9* | -0.8 | 2.8
Cc1csc(SCC(=O)Nc2ccccc2C)n1 | x | 0.0 | x | -0.1 | -9.8 | -5.6
O=C1N(Cc2ccccc2)CC2(Br)COCOC12O (centres undefined) | 8.9* | -4.8 | 7.3 | 0.1 | 1.6 | 5.8
O=C(Nc1cccc(F)c1)N1CC(=O)N2[C@H](C1)[C@H](c1ccc(Br)cc1)[C@@H]2CO | x | -2.5 | x | 1.0 | 0.0 | x
CCOc1ccc(N2CC(O)=C(c3nc4ccccc4c(=O)[nH]3)C2=N)cc1 | -3.5 | -2.9 | -11.8 | 0.6 | -2.7 | -8.1
Cc1cc(Br)cn2c(Cc3cccc(F)c3)c(-c3ccc(C#N)cc3)nc12 | x | -0.4 | 30.5* | 0.4 | -6.5 | x
COc1ccc(S(=O)(=O)N(C)C[C@@H]2OCCCC[C@@H](C)Oc3ccc(NC(=O)Nc4cccc5ccccc45)cc3C(=O)N([C@@H](C)CO)C[C@H]2C)cc1 | x | -14.5 | x | 1.3* | 1.6 | x
N#C/C(=C\c1cccnc1)C(=O)Nc1ccc(C(=O)O)cc1 | x | 0.8 | 9.8 | 43.5* | 2.3 | -11.7
COc1ccc(-c2ncc(CN3CCN(CCC(C)C)C(CCO)C3)cn2)cc1 (centres undefined) | -1.9 | 2.5 | 3.2 | 0.2 | -1.8 | -9.8
O=C(CCl)N=c1sccn1Cc1ccc(Cl)cc1Cl | -11.0 | 0.3 | 25.0 | 44.0* | 7.1 | 5.6
COc1ccc(NC(=O)Nc2ccc3c(c2)C(=O)N([C@H](C)CO)C[C@@H](C)[C@@H](CN(C)Cc2ccc(C(=O)O)cc2)OCCCC[C@@H](C)O3)cc1 | 10.5 | 3.7 | x | 0.0 | -0.7 | x
Cc1cccc(/C=N/NC(=O)c2ccncc2)n1 | 62.6* | 0.4 | 0.1 | 0.1 | 1.4 | 2.5
COc1ccc(Nc2ccc(Nc3ccc(OC)cc3)nn2)cc1 | -8.1 | 3.9 | -9.2 | -2.2 | 4.6 | -21.5
N/C(=N\N=C\c1ccc(O)cc1)c1nonc1N | -0.8 | -11.6 | 0.8 | 43.9* | 0.1 | -4.9
Cc1c(NC(=O)COc2cccc(Cl)c2Cl)c(=O)n(-c2ccccc2)n1C | 2.1 | -8.6 | 0.1 | 42.9* | -4.7 | -3.2
